# Measurements as given in ChEMBL document CHEMBL3352570, “ST7612AA1, a thioacetate-ω(γ-lactam carboxamide) derivative selected from a novel generation of oral HDAC inhibitors” (J Med Chem, 2014).
# The source made the active and inactive calls. The rule behind the calls is not given here.
# What was measured:
# [1] = system: Mus musculus; experiment: Toxicity in human A2780 cells xenografted athymic nude mouse assessed as body weight loss at 60 mg/kg, po qd for 5 days a week for 3 weeks; format: organism-based; design: dose 60 mg/kg, route oral; settings: in vivo, in the assay text read “for 2 weeks” for “for 3 weeks”
# Outline: (§1)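 Nude mice (female, athymic, 5–6 weeks) carried sc right-flank xenografts of 5 × 10⁶ cells per 100 μL. Oral treatment once daily started 3 days after inoculation.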
# [2] = Half life in human hepatocytes at 5 uM by LCMS/MS analysis; format: ADME, cell-based, Hepatocyte
# Outline: (§2)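 Incubation in human hepatocytes. […] Values are means of at least three experiments.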
# [3] = Cytotoxicity against human HCT116 cells after 24 hrs by SRB assay; format: functional, cell-based; settings: HCT-116, 24 h
# Outline: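 HCT116 cells were cultured in McCoy's 5A with L-glutamine, 10% heat-inactivated FCS and 50 μg/mL gentamicin. After seeding at about 10% confluence and a 24 h recovery, they received drug for 24 h. Drug was washed out and cells were incubated 48 h more before SRB staining. IC50 is the 50% cell-number reduction versus vehicle, from fitted dose–response curves; means of at least two experiments.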
# [4] = Efflux ratio of permeability from apical to basolateral side to basolateral to apical side of human Caco2 cells; format: ADME, cell-based; settings: caco-2
# Outline: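 Caco-2 monolayers; the efflux ratio is flux in the apical-to-basolateral direction over flux in the basolateral-to-apical direction. Means of at least three experiments.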
# [5] = system: NCI-H460; experiment: Cytotoxicity against human NCI-H460 cells after 24 hrs by SRB assay; format: functional, cell-based; settings: NCI-H460, 24 h
# Outline: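 NCI-H460 cells were grown in RPMI-1640 with L-glutamine, 10% heat-inactivated FCS and 50 μg/mL gentamicin. Cells were seeded at about 10% confluence and allowed to recover for 24 h. They were exposed to varying concentrations for 24 h, washed, then cultured a further 48 h. Surviving cells were measured by SRB. IC50 is the 50% reduction in cell number versus vehicle, from dose–response curve fitting; means of at least three experiments.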
# [6] = system: A2780; experiment: Antitumor activity against human A2780 cells xenografted in athymic nude mouse assessed as tumor volume inhibition at 60 mg/kg, po qd for 5 days a week for 3 weeks; format: functional; settings: in the assay text read “for 2 weeks” for “for 3 weeks”
# Outline: (§3)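 Female athymic nude mice, 5–6 weeks old, were inoculated sc in the right flank with 5 × 10⁶ exponentially growing tumor cells per 100 μL. Oral dosing once daily began 3 days after tumor injection, in Solutol HS15 diluted 1/20 in water. Tumor volume inhibition was calculated as TVI% = 100 − [(mean TV treated/mean TV control) × 100].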
# [7] = target: Histone deacetylase; experiment: Inhibition of HDAC-mediated tubulin deacetylation in human NCI-H460 cells after 3 hrs by Western blot analysis; format: cell-based
# Outline: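 Cells (NCI-H460) were treated for 3 h with graded concentrations. The cytoplasmic fraction was collected after HNB/1% NP-40 lysis and centrifugation of nuclei at 2000g. This fraction was resolved by SDS-PAGE and probed for acetylated α-tubulin against α-tubulin and β-actin. Bands were detected by ECL and quantified by densitometry after normalization; IC50 fitted; means of at least two experiments.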
# [8] = Efflux ratio of permeability from apical to basolateral side to basolateral to apical side of human Caco2 cells in presence of digoxin; format: ADME, cell-based; settings: caco-2
# Outline: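 Caco-2 AB/BA flux ratio measured with digoxin coincubated with test and reference compounds. Means of at least three experiments.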
# [9] = target: Histone deacetylase; experiment: Inhibition of HDAC-mediated histone H4 deacetylation in human NCI-H460 cells after 3 hrs by Western blot analysis; format: cell-based
# Outline: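 NCI-H460 cells were plated the day before and treated 3 h across a dose range. Cells were washed with DPBS containing 5 mM NaB and lysed in HNB buffer with 1% NP-40. Histones were acid-extracted from nuclei with 0.4 equiv/L H2SO4 and precipitated with acetone. Blots were probed for acetyl-H4 against total H4. Read-out was ECL and densitometry after normalization; IC50 fitted; means of at least two experiments.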
# [10] = Intrinsic clearance in human hepatocytes assessed per million cells at 5 uM by LCMS/MS analysis; format: ADME, cell-based, Hepatocyte; settings: read-out: CLH; outline: as §2
# [11] = Solubility of the compound in Solutol HS15
# [12] = Antitumor activity against human HCT116 cells xenografted in athymic nude mouse assessed as tumor volume inhibition at 60 mg/kg, po qd for 5 days a week for 3 weeks; format: functional; settings: HCT-116; outline: as §3
# [13] = system: Mus musculus; experiment: Toxicity in human HCT116 cells xenografted athymic nude mouse assessed as body weight loss at 60 mg/kg, po qd for 5 days a week for 3 weeks; format: organism-based, HCT-116; design: dose 60 mg/kg, route oral; settings: in vivo; outline: as §1
# [14] = Stability of the compound in aqueous solution at pH 7.4 after 24 hrs; format: physicochemical; settings: buffer, pH 7.4, 24 h
# Outline: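 Stability in aqueous solution at pH 7.4 over 24 h.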
# [15] = system: Mus musculus; experiment: Toxicity in human A2780 cells xenografted athymic nude mouse assessed as body weight loss at 100 mg/kg, po qd for 5 days a week for 2 weeks; format: organism-based; design: dose 100 mg/kg, route oral; settings: in vivo; outline: as §1
# [16] = Stability of the compound in aqueous solution at pH 1.2 after 3 hrs; settings: buffer, pH 1.2, 3 h
# [17] = target: T1, Histone deacetylase 11 (Homo sapiens, UniProt Q96DB2); experiment: Inhibition of HDAC11 (unknown origin) using fluorogenic tetrapeptide RHKK(Ac) substrate by fluorescence assay
# T1 sequence (Q96DB2 whole entry): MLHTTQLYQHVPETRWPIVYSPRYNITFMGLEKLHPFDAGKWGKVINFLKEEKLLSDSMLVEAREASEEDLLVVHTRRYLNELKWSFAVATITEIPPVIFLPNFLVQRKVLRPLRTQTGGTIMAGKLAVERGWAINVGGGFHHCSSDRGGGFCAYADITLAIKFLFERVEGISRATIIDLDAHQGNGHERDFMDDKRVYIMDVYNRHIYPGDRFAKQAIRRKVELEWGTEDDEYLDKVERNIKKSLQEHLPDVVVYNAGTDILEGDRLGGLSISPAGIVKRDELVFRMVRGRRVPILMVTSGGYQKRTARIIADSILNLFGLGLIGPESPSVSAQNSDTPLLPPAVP
# [18] = target: Histone deacetylase 3 (Homo sapiens, UniProt O15379); experiment: Inhibition of HDAC3 (unknown origin) using fluorogenic tetrapeptide RHKK(Ac) substrate by fluorescence assay
# Chain of Histone deacetylase 3 (O15379 whole entry): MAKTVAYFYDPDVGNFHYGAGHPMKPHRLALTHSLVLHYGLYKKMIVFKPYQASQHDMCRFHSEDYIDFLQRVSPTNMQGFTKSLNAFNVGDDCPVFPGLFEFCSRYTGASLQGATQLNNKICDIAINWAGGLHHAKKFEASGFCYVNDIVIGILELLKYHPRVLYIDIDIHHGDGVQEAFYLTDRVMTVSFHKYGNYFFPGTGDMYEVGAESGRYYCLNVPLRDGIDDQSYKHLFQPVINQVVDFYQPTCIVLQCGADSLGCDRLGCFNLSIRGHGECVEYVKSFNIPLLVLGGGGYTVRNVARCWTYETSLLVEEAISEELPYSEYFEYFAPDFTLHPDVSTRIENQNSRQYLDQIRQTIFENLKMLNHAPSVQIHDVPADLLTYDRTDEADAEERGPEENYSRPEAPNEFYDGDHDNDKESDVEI
# [19] = target: Histone deacetylase 2 (Homo sapiens, UniProt Q92769); experiment: Inhibition of HDAC2 (unknown origin) using fluorogenic tetrapeptide RHKK(Ac) substrate at <50 uM by fluorescence assay
# Chain of Histone deacetylase 2 (Q92769 whole entry, the tested form may be a part): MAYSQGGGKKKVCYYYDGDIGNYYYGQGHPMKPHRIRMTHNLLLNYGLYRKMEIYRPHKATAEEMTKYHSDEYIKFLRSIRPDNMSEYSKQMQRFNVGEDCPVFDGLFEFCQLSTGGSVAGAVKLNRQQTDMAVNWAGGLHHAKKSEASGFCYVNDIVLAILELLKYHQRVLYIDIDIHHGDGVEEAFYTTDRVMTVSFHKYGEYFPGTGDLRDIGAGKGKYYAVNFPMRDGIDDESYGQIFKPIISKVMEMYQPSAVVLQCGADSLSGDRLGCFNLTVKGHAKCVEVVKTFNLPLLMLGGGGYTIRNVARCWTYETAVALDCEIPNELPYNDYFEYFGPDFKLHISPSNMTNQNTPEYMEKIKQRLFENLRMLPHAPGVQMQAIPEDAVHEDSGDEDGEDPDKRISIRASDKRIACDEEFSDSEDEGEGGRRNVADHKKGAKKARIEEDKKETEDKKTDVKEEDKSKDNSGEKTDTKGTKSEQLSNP
# Outline: (§4)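 Fluorogenic assay with the tetrapeptide RHKK(Ac) substrate (p53 residues 379–382) at 50 μM.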
# [20] = target: T2, Protein deacetylase HDAC6 (Homo sapiens) (UniProt Q9UBN7); experiment: Inhibition of HDAC6 (unknown origin) using fluorogenic tetrapeptide RHKK(Ac) substrate at <50 uM by fluorescence assay; outline: as §4
# T2 sequence (whole entry): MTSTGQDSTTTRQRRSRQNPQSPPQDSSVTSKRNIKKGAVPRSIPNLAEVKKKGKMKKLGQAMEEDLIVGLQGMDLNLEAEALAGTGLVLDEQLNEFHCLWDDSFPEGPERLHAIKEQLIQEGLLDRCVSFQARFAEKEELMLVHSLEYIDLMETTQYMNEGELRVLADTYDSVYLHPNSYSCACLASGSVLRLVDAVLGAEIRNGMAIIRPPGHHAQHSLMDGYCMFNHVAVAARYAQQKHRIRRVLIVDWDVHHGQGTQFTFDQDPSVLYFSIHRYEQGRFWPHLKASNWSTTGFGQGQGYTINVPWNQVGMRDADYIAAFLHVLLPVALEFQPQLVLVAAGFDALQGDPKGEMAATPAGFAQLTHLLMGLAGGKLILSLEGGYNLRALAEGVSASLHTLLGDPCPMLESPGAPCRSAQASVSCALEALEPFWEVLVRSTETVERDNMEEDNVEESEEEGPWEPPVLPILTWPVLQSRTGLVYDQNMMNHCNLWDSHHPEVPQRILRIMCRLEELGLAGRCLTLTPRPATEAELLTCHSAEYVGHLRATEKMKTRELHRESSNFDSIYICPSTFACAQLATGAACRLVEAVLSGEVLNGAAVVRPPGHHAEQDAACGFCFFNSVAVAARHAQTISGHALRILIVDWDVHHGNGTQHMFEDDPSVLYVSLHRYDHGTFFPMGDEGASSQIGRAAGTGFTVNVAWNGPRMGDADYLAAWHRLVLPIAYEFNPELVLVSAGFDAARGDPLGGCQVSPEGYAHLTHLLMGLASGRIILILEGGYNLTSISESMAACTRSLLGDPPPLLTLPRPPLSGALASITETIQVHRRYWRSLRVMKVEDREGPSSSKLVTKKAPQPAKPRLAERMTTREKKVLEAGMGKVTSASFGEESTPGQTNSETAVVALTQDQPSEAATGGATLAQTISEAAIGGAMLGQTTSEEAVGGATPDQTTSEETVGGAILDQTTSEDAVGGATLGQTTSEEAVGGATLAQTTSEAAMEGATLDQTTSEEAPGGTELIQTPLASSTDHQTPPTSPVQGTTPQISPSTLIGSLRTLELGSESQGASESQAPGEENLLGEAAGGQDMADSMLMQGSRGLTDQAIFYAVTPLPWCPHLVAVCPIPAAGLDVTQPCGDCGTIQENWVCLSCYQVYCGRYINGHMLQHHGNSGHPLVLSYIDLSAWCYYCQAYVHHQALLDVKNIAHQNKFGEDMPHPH
# [21] = target: T3, Histone deacetylase 8 (Homo sapiens) (UniProt Q9BY41); experiment: Inhibition of HDAC8 (unknown origin) using fluorogenic tetrapeptide RHK(Ac)K(Ac) substrate at <50 uM by fluorescence assay
# T3 sequence (whole entry): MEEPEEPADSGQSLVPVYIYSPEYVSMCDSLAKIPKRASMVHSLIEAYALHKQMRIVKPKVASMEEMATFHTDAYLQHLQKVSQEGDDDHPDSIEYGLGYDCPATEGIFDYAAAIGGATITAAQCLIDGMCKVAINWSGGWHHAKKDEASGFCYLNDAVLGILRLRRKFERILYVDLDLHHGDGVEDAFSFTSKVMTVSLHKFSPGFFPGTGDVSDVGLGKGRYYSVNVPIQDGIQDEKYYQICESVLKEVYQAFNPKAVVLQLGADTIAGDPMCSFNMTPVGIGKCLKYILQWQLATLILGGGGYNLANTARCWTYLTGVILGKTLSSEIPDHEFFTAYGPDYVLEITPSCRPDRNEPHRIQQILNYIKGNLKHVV
# Outline: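 The HDAC8 assay used the diacetylated fluorogenic substrate RHK(Ac)K(Ac) at 50 μM.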
# [22] = target: Histone deacetylase 1 (Homo sapiens, UniProt Q13547); experiment: Inhibition of HDAC1 (unknown origin) using fluorogenic tetrapeptide RHKK(Ac) substrate by fluorescence assay
# Chain of Histone deacetylase 1 (Q13547 whole entry): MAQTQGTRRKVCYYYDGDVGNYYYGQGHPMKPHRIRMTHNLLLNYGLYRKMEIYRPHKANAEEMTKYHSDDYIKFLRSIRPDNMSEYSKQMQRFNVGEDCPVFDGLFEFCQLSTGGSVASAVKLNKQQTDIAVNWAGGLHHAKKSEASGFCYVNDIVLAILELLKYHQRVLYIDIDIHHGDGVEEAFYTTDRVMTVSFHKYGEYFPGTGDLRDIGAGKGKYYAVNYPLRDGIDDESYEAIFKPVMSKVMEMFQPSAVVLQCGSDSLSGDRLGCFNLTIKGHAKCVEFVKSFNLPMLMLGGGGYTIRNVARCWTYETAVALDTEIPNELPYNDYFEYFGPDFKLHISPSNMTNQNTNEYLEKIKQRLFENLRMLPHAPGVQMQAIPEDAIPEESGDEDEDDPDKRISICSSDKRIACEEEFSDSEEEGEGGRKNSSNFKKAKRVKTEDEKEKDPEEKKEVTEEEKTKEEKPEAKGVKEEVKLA
# [23] = target: T4, Polyamine deacetylase HDAC10 (Homo sapiens, UniProt Q969S8); experiment: Inhibition of HDAC10 (unknown origin) using fluorogenic tetrapeptide RHKK(Ac) substrate by fluorescence assay
# T4 sequence (Q969S8 whole entry): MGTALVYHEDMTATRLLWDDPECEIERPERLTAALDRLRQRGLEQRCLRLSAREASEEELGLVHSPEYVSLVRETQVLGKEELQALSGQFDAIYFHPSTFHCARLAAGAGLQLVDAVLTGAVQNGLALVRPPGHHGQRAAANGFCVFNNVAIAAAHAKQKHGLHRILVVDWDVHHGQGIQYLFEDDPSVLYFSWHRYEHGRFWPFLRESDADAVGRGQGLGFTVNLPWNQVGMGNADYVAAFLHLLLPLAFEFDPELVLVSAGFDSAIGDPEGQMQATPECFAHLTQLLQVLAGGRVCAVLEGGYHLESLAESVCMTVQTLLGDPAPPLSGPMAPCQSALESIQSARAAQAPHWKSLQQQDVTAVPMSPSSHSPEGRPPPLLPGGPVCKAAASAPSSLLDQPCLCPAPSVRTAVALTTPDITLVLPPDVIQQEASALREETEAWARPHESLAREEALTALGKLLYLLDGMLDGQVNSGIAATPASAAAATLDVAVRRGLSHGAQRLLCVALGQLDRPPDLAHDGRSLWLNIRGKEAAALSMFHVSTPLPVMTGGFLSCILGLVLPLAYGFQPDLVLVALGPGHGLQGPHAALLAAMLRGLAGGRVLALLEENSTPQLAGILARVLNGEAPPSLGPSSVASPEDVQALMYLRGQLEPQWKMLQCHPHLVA
compound,measurement,setting,value
CC(=O)SCCCCC[C@H](NC(=O)[C@H]1CCC(=O)N1)C(=O)Nc1ccccc1,Activity,[1],7%
same,half-life at 5 µM,[2],2.7 min
same,IC50,[3],0.075 µM
same,Ratio,[4],6.9
same,IC50,[5],0.07 µM
same,inhibition in vivo at 60 mg/kg,[6],89%
same,IC50,[7],0.2 µM
same,Ratio,[8],4.2
same,IC50,[9],0.005 µM
same,hepatocyte CLint at 5 µM,[10],252 µL/min/1e6 cells
same,solubility,[11],> 10000 µg/mL
same,inhibition in vivo at 60 mg/kg,[12],62%
same,Activity,[13],1%
O=C(CCCCCCC(=O)Nc1ccccc1)NO [VORINOSTAT],Stability,[14],Stable
same,Activity,[15],4%
same,half-life at 5 µM,[2],47.5 min
same,Stability,[16],Stable
same,hepatocyte CLint at 5 µM,[10],14.7 µL/min/1e6 cells
O=C(CCCCCCS)N1CCc2ccccc2C1,IC50,[17],0.949 µM
same,IC50,[18],35.8 µM
same,inhibition,[19],inactive
same,inhibition,[20],inactive
same,inhibition,[21],inactive
same,IC50,[22],1.75 µM
same,IC50,[23],2.93 µM
